This is an account of results in ChEMBL document CHEMBL1154150, “Synthesis and anticonvulsant activity of some new bishydrazones derived from 3,4-dipropyloxythiophene” (Eur J Med Chem, 2009).

Active and inactive are the calls of the source. The rule behind the calls is not given here.

In data set [1] the test system is Mus musculus. The data set can be described thus: Anticonvulsant activity in CF1 mouse assessed as protection against maximal electroshock-induced seizures at 300 mg/kg, ip after 4 hrs. It is filed as functional, organism-based. The arrangement: dose 300 mg/kg. The gist of the method: (§1)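 Male CF-1 albino mice (18–25 g), dosed i.p. at 30, 100 or 300 mg/kg in 0.5% methyl cellulose/water or PEG 200 (0.01 ml/g); tested at intervals after dosing; protection = abolition of hind limb tonic extensor component of MES seizure; scored as protected/tested.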

Data set [2] concerns Mus musculus. The data set can be described thus: Anticonvulsant activity in CF1 mouse assessed as protection against maximal electroshock-induced seizures at 30 mg/kg, ip after 4 hrs. More on the design: dose 30 mg/kg. It is filed as functional, organism-based. A digest of the protocol: as §1
On the technique in general: The maximal electroshock test induces tonic seizures with an electrical stimulus.

Data set [3] deals with Mus musculus. Description: Anticonvulsant activity in CF1 mouse assessed as protection against 6 Hz electric shock-induced seizures at 100 mg/kg, ip after 0.5 hrs. It is filed as functional, organism-based. More on the design: dose 100 mg/kg. A digest of the protocol:
(§2)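 Male CF-1 albino mice (18–25 g), compound suspended in 0.5% methyl cellulose/water or PEG 200, given i.p.; four mice per time point (0.25, 0.5, 1.0, 2.0, 4 h) challenged via corneal electrodes at 6 Hz, 32 mA for 3 s, current eliciting psychomotor seizure in 97% of animals; reported as protected/tested.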

For data set [4], the system named is Mus musculus. Description: Anticonvulsant activity in CF1 mouse assessed as protection against maximal electroshock-induced seizures at 30 mg/kg, ip after 0.5 hrs. In kind it is functional, organism-based. More on the design: dose 30 mg/kg. The gist of the method: as §1
Data set [5] concerns Mus musculus. The data set can be described thus: Anticonvulsant activity in CF1 mouse assessed as protection against 6 Hz electric shock-induced seizures at 100 mg/kg, ip after 4 hrs. It is filed as functional, organism-based. The arrangement: dose 100 mg/kg. A digest of the protocol:
as §2

Data set [6] has as its system Mus musculus. The data set can be described thus: Neurotoxicity in CF1 mouse at 300 mg/kg, ip after 0.5 hrs by rotarod test. It is filed as toxicity, organism-based. The arrangement: dose 300 mg/kg, route intraperitoneal. To be noted: in vivo. The gist of the method:
(§3)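 Rotorod neurotoxicity in male CF-1 mice (18–25 g) after i.p. compound in 0.5% methyl cellulose/water or PEG 200 at 30, 100 or 300 mg/kg; reported as number showing toxicity/number tested.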
For orientation: Falling from the rotarod earlier than controls is read as motor impairment.

Data set [7] has as its system Mus musculus. The data set can be described thus: Anticonvulsant activity in CF1 mouse assessed as protection against maximal electroshock-induced seizures at 100 mg/kg, ip after 0.5 hrs. In kind it is functional, organism-based. More on the design: dose 100 mg/kg. The gist of the method:
as §1

Data set [8] has as its system Mus musculus. Description: Anticonvulsant activity in CF1 mouse assessed as protection against subcutaneous metrazole-induced seizures at 300 mg/kg, ip after 0.5 hrs. In kind it is functional, organism-based. The arrangement: dose 300 mg/kg.
Data set [9] concerns Mus musculus. The data set can be described thus: Neurotoxicity in CF1 mouse at 300 mg/kg, ip after 4 hrs by rotarod test. It is filed as toxicity, organism-based. The arrangement: dose 300 mg/kg, route intraperitoneal. As to conditions: in vivo. The gist of the method: as §3
Data set [10] has as its system Mus musculus. The data set can be described thus: Anticonvulsant activity in CF1 mouse assessed as protection against 6 Hz electric shock-induced seizures at 100 mg/kg, ip after 0.25 hrs. It is filed as functional, organism-based. More on the design: dose 100 mg/kg. A digest of the protocol: as §2
Data set [11] relates to Mus musculus. Description: Neurotoxicity in CF1 mouse at 100 mg/kg, ip after 4 hrs by rotarod test. As to conditions: in vivo. More on the design: dose 100 mg/kg, route intraperitoneal. In kind it is toxicity, organism-based. A digest of the protocol:
as §3

For data set [12], the system named is Mus musculus. Description: Anticonvulsant activity in CF1 mouse assessed as protection against subcutaneous metrazole-induced seizures at 300 mg/kg, ip after 4 hrs. In kind it is functional, organism-based. The arrangement: dose 300 mg/kg.
The subject of data set [13] is Mus musculus. Description: Neurotoxicity in CF1 mouse at 100 mg/kg, ip after 0.5 hrs by rotarod test. In kind it is toxicity, organism-based. More on the design: dose 100 mg/kg, route intraperitoneal. As to conditions: in vivo. A digest of the protocol:
as §3

For data set [14], the system named is Mus musculus. Description: Anticonvulsant activity in CF1 mouse assessed as protection against maximal electroshock-induced seizures at 100 mg/kg, ip after 4 hrs. It is filed as functional, organism-based. The arrangement: dose 100 mg/kg. The gist of the method: as §1
For data set [15], the system named is Mus musculus. The data set can be described thus: Anticonvulsant activity in CF1 mouse assessed as protection against maximal electroshock-induced seizures at 300 mg/kg, ip after 0.5 hrs. More on the design: dose 300 mg/kg. It is filed as functional, organism-based. The gist of the method: as §1
The subject of data set [16] is Mus musculus. Description: Anticonvulsant activity in CF1 mouse assessed as protection against subcutaneous metrazole-induced seizures at 30 mg/kg, ip after 0.5 hrs. In kind it is functional, organism-based. The arrangement: dose 30 mg/kg.
Data set [17] relates to Mus musculus. The data set can be described thus: Neurotoxicity in CF1 mouse at 30 mg/kg, ip after 4 hrs by rotarod test. The arrangement: dose 30 mg/kg, route intraperitoneal. As to conditions: in vivo. In kind it is toxicity, organism-based. A digest of the protocol:
as §3

Data set [18] relates to Mus musculus. The data set can be described thus: Anticonvulsant activity in CF1 mouse assessed as protection against subcutaneous metrazole-induced seizures at 30 mg/kg, ip after 4 hrs. In kind it is functional, organism-based. The arrangement: dose 30 mg/kg.
Data set [19] has as its system Mus musculus. The data set can be described thus: Neurotoxicity in CF1 mouse at 30 mg/kg, ip after 0.5 hrs by rotarod test. The arrangement: dose 30 mg/kg, route intraperitoneal. It is filed as toxicity, organism-based. To be noted: in vivo. A digest of the protocol: as §3
For data set [20], the system named is Mus musculus. The data set can be described thus: Anticonvulsant activity in CF1 mouse assessed as protection against subcutaneous metrazole-induced seizures at 100 mg/kg, ip after 4 hrs. It is filed as functional, organism-based. More on the design: dose 100 mg/kg.
For data set [21], the system named is Mus musculus. The data set can be described thus: Anticonvulsant activity in CF1 mouse assessed as protection against 6 Hz electric shock-induced seizures at 100 mg/kg, ip after 2 hrs. More on the design: dose 100 mg/kg. It is filed as functional, organism-based. A digest of the protocol: as §2
In data set [22] the test system is Mus musculus. Description: Anticonvulsant activity in CF1 mouse assessed as protection against 6 Hz electric shock-induced seizures at 100 mg/kg, ip after 1 hr. It is filed as functional, organism-based. The arrangement: dose 100 mg/kg. A digest of the protocol:
as §2

For data set [23], the system named is Mus musculus. The data set can be described thus: Anticonvulsant activity in CF1 mouse assessed as protection against subcutaneous metrazole-induced seizures at 100 mg/kg, ip after 0.5 hrs. It is filed as functional, organism-based. More on the design: dose 100 mg/kg.

`CCCOc1c(C(=O)N/N=C\c2cc(OC)c(OC)c(OC)c2)sc(C(=O)N/N=C/c2cc(OC)c(OC)c(OC)c2)c1OCCC`: the result in the data set with Mus musculus [1], with Mus musculus [2], in the data set with Mus musculus [3], in the data set on Mus musculus [4], with Mus musculus [5] and in the data set with Mus musculus [7] was inactive. Further, the outcome in the data set on Mus musculus [8], in the data set on Mus musculus [10], in the data set on Mus musculus [12], in the data set with Mus musculus [14], in the data set with Mus musculus [15] and in the data set with Mus musculus [16] was inactive. For the same compound, the outcome with Mus musculus [18] and with Mus musculus [20] was inactive. In addition, the Activity result in the data set with Mus musculus [6], in the data set with Mus musculus [9], with Mus musculus [11], in the data set with Mus musculus [13], with Mus musculus [17] and in the data set on Mus musculus [19] was “Non-toxic” in each case.
On to `CCCOc1c(C(=O)N/N=C(\c2ccccc2)c2ccc(Br)s2)sc(C(=O)N/N=C(\c2ccccc2)c2ccc(Br)s2)c1OCCC`, for which the outcome with Mus musculus [21], in the data set on Mus musculus [1], in the data set with Mus musculus [22], in the data set on Mus musculus [2], with Mus musculus [3] and with Mus musculus [4] was inactive. The outcome in the data set on Mus musculus [5], in the data set on Mus musculus [23], in the data set on Mus musculus [7], with Mus musculus [8], in the data set with Mus musculus [10] and with Mus musculus [12] was inactive. In addition, the result in the data set with Mus musculus [14], in the data set on Mus musculus [15], in the data set with Mus musculus [16], with Mus musculus [18] and with Mus musculus [20] was inactive. Further, the Activity result in the data set with Mus musculus [6] was “Toxic”; in the data set on Mus musculus [9], “Non-toxic”; in the data set with Mus musculus [11] it was “Toxic”; with Mus musculus [13] it was “Toxic”; with Mus musculus [17], “Non-toxic”; in the data set on Mus musculus [19], “Non-toxic”.
Consider `CCCOc1c(C(=O)NN=C(c2ccccc2)c2ccccc2)sc(C(=O)NN=C(c2ccccc2)c2ccccc2)c1OCCC`, for which the result in the data set on Mus musculus [21], in the data set on Mus musculus [1], in the data set on Mus musculus [22], in the data set on Mus musculus [2], in the data set on Mus musculus [3] and in the data set with Mus musculus [4] was inactive. In addition, the result in the data set on Mus musculus [5], in the data set on Mus musculus [23], in the data set on Mus musculus [7], with Mus musculus [8], in the data set on Mus musculus [10] and in the data set on Mus musculus [12] was inactive. Also, the outcome in the data set with Mus musculus [14], in the data set with Mus musculus [15], in the data set on Mus musculus [16], in the data set with Mus musculus [18] and with Mus musculus [20] was inactive. Further, the Activity entry with Mus musculus [6], in the data set with Mus musculus [9], in the data set with Mus musculus [11], in the data set with Mus musculus [17] and in the data set on Mus musculus [19] was “Non-toxic” in each case.
As to `CCCOc1c(C(=O)NN=C2CCCCCC2)sc(C(=O)NN=C2CCCCCC2)c1OCCC`, the outcome with Mus musculus [21], in the data set with Mus musculus [22], in the data set on Mus musculus [2], in the data set on Mus musculus [4], in the data set on Mus musculus [5] and in the data set on Mus musculus [23] was inactive. Further, the result in the data set on Mus musculus [7], in the data set on Mus musculus [8], with Mus musculus [10], in the data set on Mus musculus [12], with Mus musculus [14] and in the data set on Mus musculus [15] was inactive. In addition, the outcome in the data set on Mus musculus [16], in the data set on Mus musculus [18] and in the data set on Mus musculus [20] was inactive. For the same compound, the Activity result in the data set with Mus musculus [6], in the data set on Mus musculus [9], in the data set with Mus musculus [11], in the data set on Mus musculus [13], with Mus musculus [17] and with Mus musculus [19] was “Non-toxic” throughout.
Turning to `CCCOc1c(C(=O)NN=C2CCCCC2)sc(C(=O)NN=C2CCCCC2)c1OCCC`, the result with Mus musculus [21], with Mus musculus [22], in the data set on Mus musculus [2], with Mus musculus [3], in the data set on Mus musculus [4] and with Mus musculus [5] was inactive. Further, the outcome in the data set with Mus musculus [23], in the data set with Mus musculus [7], with Mus musculus [8], in the data set on Mus musculus [10], in the data set on Mus musculus [12] and with Mus musculus [14] was inactive. The outcome in the data set with Mus musculus [15], with Mus musculus [16], in the data set with Mus musculus [18] and in the data set with Mus musculus [20] was inactive. For the same compound, the Activity entry in the data set with Mus musculus [6], in the data set with Mus musculus [9], with Mus musculus [11], in the data set on Mus musculus [13], in the data set with Mus musculus [17] and in the data set with Mus musculus [19] was “Non-toxic” in each case.
